# Measurements taken from ChEMBL document CHEMBL1155242, “Radiolabeled 5-iodo-3'-O-(17beta-succinyl-5alpha-androstan-3-one)-2'-deoxyuridine and its 5'-monophosphate for imaging and therapy of androgen receptor-positive cancers: synthesis and biological evaluation” (J Med Chem, 2009).
# Columns and labels:
# [1] = Chemical stability in RPMI-1640 serum-free medium assessed as half life at 12.2 uCi by HPLC analysis; assay type: physicochemical
# [2] = Chemical stability in phosphate buffer saline at 0.85 uCi after 1265 mins by HPLC analysis; assay type: physicochemical
# [3] = Ratio of drug level in tumor to kidney in athymic NCr mouse xenografted with human OVCAR-3 cells at 180 uCi, ip administered 9 days after tumor implantation as six fractionated doses every 4 days measured after 1.5 hrs by gamma counting; assay type: ADME, organism-based; conditions: in vivo
# [4] = Stability in human OVCAR-3 cells expressing androgen receptor assessed as compound degradation at 0.1 uCi/mL up to 4 hrs by silica gel instant thin layer chromatography; assay type: ADME, cell-based; conditions: read-out: Activity
# [5] = test system: Mus musculus; assay: Toxicity in ip dosed athymic NCr mouse assessed as change in body weight measured after 21 days; assay type: organism-based; conditions: in vivo, 504 h
# [6] = Clearance in peritoneum of athymic NCr mouse xenografted with human OVCAR-3 cells assessed as half life at 1.12 uCi, ip by gamma counting; assay type: ADME, organism-based; conditions: in vivo
# Method in brief: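 Peritoneal clearance measured in athymic NCr-nu/nu mice bearing intraperitoneal NIH:OVCAR-3 xenografts after an ip dose of the 125I compound. The peritoneal cavity was lavaged, and 125I was counted in the lavage and in the recovered tumor cells. Half-lives were estimated from the clearance curves.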
# [7] = Ratio of drug level in tumor to liver in athymic NCr mouse xenografted with human OVCAR-3 cells at 180 uCi, ip administered 9 days after tumor implantation as six fractionated doses every 4 days measured after 24 hrs by gamma counting; assay type: ADME, organism-based; conditions: in vivo
# [8] = test system: OVCAR-3; assay: Antitumor activity against human OVCAR-3 cells xenografted in athymic NCr mouse assessed as reduction of tumor size in peritoneum at 180 uCi, ip administered 9 days after tumor implantation as six fractionated doses every 4 days measured after 2 weeks of last dose by gamma counting; assay type: functional; parameters: scale not given: the % may be the effect or the level left
# Method in brief: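 OVCAR-3 ip xenografts in athymic mice; six fractionated ip doses every 4 days, total 180 μCi/mouse, with PBS or vehicle ip controls. Nonadherent tumor cells recovered by peritoneal lavage at necropsy, counted and pellet-weighed.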
# [9] = Biodistribution in peritoneum of athymic NCr mouse xenografted with human OVCAR-3 cells at 1.12 uCi, ip after 1.5 hrs by gamma counting; assay type: ADME, organism-based; conditions: in vivo
# [10] = biological target: T1, Sex hormone-binding globulin (Oryctolagus cuniculus, UniProt P15196); assay: Binding affinity to rabbit sex hormone binding globulin assessed as intact compound remaining at 10 to 20 uCi/mL after 60 mins by size-exclusion HPLC analysis; assay type: ADME; conditions: read-out: Stability
# T1 sequence (P15196 whole entry): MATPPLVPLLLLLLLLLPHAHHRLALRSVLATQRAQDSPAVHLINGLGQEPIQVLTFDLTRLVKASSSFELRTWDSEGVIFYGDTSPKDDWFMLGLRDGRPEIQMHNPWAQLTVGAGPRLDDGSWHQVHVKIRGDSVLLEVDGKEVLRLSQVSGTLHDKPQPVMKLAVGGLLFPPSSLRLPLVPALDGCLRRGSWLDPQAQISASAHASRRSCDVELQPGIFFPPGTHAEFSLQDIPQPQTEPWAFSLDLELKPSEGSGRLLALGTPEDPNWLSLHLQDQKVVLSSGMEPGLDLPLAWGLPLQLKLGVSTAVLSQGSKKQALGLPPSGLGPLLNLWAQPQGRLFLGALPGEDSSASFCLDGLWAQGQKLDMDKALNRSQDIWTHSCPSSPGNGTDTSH
# Method in brief: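 Radioligand incubated 60 min in rabbit serum; size-exclusion HPLC as for SHBG binding (phosphate/Na2SO4 pH 6.8, then CH3CN gradient) for SHBG-bound peak, with extracts run on C18 for intact compound.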
# [11] = Biodistribution in large intestine of athymic NCr mouse xenografted with human OVCAR-3 cells assessed per gram of tissue at an average 39.5 uCi/dose, ip administered 9 days after tumor implantation as six fractionated doses every 4 days measured after 2 weeks of last dose by gamma counting; assay type: ADME, organism-based; conditions: in vivo, 336 h
# Method in brief: (§1)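 OVCAR-3-bearing and healthy athymic mice given fractionated ip doses on the six-dose every-4-days schedule; tissues, tumor and lavaged cells γ-counted at necropsy, %ID/g; DNA-bound 125I in cells measured as cpm/cell.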
# [12] = biological target: T1, Sex hormone-binding globulin; assay: Binding affinity to rabbit sex hormone binding globulin at 20 uCi after 60 mins by size-exclusion HPLC analysis; assay type: ADME; conditions: 1 h
# Method in brief: (§2)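 Radioligand incubated 60 min with purified human SHBG or with human, rabbit or mouse serum. Size-exclusion HPLC (TSK3000): 0.1 M potassium phosphate/0.1 M Na2SO4 1:1 pH 6.8 for 20 min, then 0–40% CH3CN over 20 min, held 30 min, 0.7 mL/min.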
# [13] = Chemical stability in phosphate buffer saline by HPLC analysis; assay type: physicochemical
# [14] = test system: OVCAR-3; assay: Cellular uptake in human OVCAR-3 cells expressing androgen receptor assessed as ratio of [125I]UdR to thymidine incorporation in DNA at 1.75 uCi/mL after 24 hrs by gamma counting; assay type: ADME, cell-based; conditions: ovcar-3, 24 h
# Method in brief: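 OVCAR-3 cells treated with the radioligand; fraction of DNA thymidine replaced by 125IUdR determined after 24 h.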
# [15] = Biodistribution in tumor of athymic NCr mouse xenografted with human OVCAR-3 cells assessed per gram of tissue at an average 39.5 uCi/dose, ip administered 9 days after tumor implantation as six fractionated doses every 4 days measured after 2 weeks of last dose by gamma counting; assay type: ADME, organism-based, Neoplasm; conditions: in vivo, 336 h; method in brief: as §1
# [16] = test system: Kidney; assay: Biodistribution in kidney of athymic NCr mouse xenografted with human OVCAR-3 cells assessed per gram of tissue at an average 39.5 uCi/dose, ip administered 9 days after tumor implantation as six fractionated doses every 4 days measured after 2 weeks of last dose by gamma counting; assay type: ADME, organism-based; conditions: in vivo, 336 h; method in brief: as §1
# [17] = biological target: T2, Sex hormone-binding globulin (Homo sapiens, UniProt P04278); assay: Binding affinity to human sex hormone binding globulin at 20 uCi after 60 mins by size-exclusion HPLC analysis; assay type: ADME; conditions: 1 h; method in brief: as §2
# T2 sequence (P04278 whole entry): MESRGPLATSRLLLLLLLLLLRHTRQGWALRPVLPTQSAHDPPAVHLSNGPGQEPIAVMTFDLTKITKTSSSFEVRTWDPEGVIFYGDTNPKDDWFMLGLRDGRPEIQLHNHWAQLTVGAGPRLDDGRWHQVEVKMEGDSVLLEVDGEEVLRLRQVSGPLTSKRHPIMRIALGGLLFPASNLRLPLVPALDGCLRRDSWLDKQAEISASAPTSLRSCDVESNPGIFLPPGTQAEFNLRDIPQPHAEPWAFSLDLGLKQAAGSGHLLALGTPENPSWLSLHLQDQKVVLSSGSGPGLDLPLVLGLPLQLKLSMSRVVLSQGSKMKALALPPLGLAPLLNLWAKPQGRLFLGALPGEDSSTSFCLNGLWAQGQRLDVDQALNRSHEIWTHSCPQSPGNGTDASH
# [18] = test system: Serum; assay: Stability in mouse serum assessed as time required for formation of [125I]UdR at 10 to 20 uCi/mL after 60 mins by gamma counting; assay type: ADME, cell-free; conditions: 1 h
# [19] = test system: Mus musculus; assay: Toxicity in athymic NCr mouse xenografted with human OVCAR-3 cells assessed as hemoglobin level at 0.25 mCi, ip administered 31 days after tumor implantation as single bolus dose measured 55 days after implantation […] in presence of SHBG (RVb= 11.5 +/- 1.3 g/dL); assay type: organism-based; conditions: in vivo
Structure (SMILES),t1/2 [1],Stability [2],Ratio [3],"metabolised at 4 h, 0.1 uCi/mL [4]",Activity [5],t1/2 [6],Ratio [7],Activity [8],Drug uptake [9],remaining at 1 h [10],Drug uptake [11],Activity [12],Stability [13],Ratio [14],Drug uptake [15],Drug uptake [16],Activity [17],Stability [18],Activity [19]
C[C@]12CCC(=O)C[C@@H]1CC[C@@H]1[C@@H]2CC[C@]2(C)[C@@H](OC(=O)CCC(=O)O[C@H]3C[C@H](n4cc([125I])c(=O)[nH]c4=O)O[C@@H]3CO)CC[C@@H]12,54.2 h,Stable,0.9,60%,Non-toxic,26 h,65,70%,29%,> 84%,,,,,,,,,
C[C@]12CCC(=O)C[C@@H]1CC[C@@H]1[C@@H]2CC[C@]2(C)[C@@H](OC(=O)CCC(=O)O[C@H]3C[C@H](n4cc([125I])c(=O)[nH]c4=O)O[C@@H]3COP(=O)(O)O)CC[C@@H]12,,,,,,,,,,,0.008 %ID,Active,Stable,0.002,2.892 %ID,0.013 %ID,Active,< 10 min,12.2 g/dL
